The source made the active and inactive calls. The rule behind the calls is not given here.

In ChEMBL document CHEMBL4020823, “Highly Selective, Potent, and Oral mTOR Inhibitor for Treatment of Cancer as Autophagy Inducer” (J Med Chem, 2018) one finds inhibition data, which are given here for 1 compound.

This assay concerns HeLa. As to the kind of experiment: Inhibition of mTORC2 in human HeLa cells assessed as reduction in AKT phosphorylation at Ser473 residues at 0.5 to 1 uM by Western blot analysis. Format: cell-based. In outline: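 Cells treated with the indicated concentrations, then whole-cell lysates immunoblotted. mTORC1 activity read as S6 and 4E-BP1 phosphorylation; mTORC2 activity read as AKT Ser473 phosphorylation. Blocking in 5% skim milk, primary antibodies at 4 °C overnight, peroxidase-conjugated secondary, ECL detection.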

In the case of `N#CCN1CCC(n2c(=O)cnc3cnc4ccc(-c5ccc(N)nc5)cc4c32)CC1`, the inhibition result is “Active”.
